Bioassay records from PubChem.
Only some compounds are listed: those with a hit (about 1.8% of all), similar ones and a draw of the others.
PG9 Ab binder: small molecules binding HIV-1 gp120 antibody PG9. inhibition, % at 6.7 µM. TR-FRET gp120-PG9 antibody binding. AID 624416. actives 0.43% (n = 360,000); in the data active means inhibition above about 8.5%
NR1D1 modulator: Rev-erb alpha (human) modulation | AID 1259318 | Rev-erbα–FITC-DNA binding, fluorescence polarization, 90 min | P20393 | activity, % at 10 µM | actives 0.79% (n = 370,000);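 active means activity above about 14%, limit read from the data; passing the limit was not always enough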;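 further: 0% = DMSO wells with 35 nM protein and 100% = DMSO wells with 750 nM protein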
Target sequence (P20393 whole entry, looked up): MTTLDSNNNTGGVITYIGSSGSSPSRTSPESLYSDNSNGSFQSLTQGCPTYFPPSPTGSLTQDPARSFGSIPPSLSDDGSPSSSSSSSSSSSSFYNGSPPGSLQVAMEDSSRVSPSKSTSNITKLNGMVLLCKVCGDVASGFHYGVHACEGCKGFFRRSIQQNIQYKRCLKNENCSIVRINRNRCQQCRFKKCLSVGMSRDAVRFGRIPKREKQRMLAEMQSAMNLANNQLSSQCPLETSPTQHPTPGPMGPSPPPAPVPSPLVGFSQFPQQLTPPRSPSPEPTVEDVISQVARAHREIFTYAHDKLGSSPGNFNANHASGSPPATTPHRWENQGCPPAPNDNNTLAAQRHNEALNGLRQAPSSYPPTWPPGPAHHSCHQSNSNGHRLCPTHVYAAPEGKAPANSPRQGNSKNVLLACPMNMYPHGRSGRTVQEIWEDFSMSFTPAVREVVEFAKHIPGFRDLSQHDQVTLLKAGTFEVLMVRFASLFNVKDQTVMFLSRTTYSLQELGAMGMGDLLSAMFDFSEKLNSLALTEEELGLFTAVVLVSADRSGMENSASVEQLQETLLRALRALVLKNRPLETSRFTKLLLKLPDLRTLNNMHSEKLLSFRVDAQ
Rin1 Abl inh: human Rin1-Abl interaction inhibition | P00519+Q13671 | TR-FRET Rin1/Abl binding, biochemical | inhibition, % at 7.35 µM | actives 0.4% (n = 360,000) | AID 588664; in the data active means inhibition above about 5%, passing the limit was not always enough
Tb MetRS inh: blocks T. brucei methionyl-tRNA synthetase activity. inhibition, % at 11.9 µM. purified T. brucei MetRS, ATP depletion, Kinase-Glo luminescence. AID 624268. actives 0.4% (n = 360,000);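 active means inhibition above a per-plate cutoff of the control wells' mean inhibition plus 3 SD, cut at about 5.5% in these data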;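 further: 0% = DMSO wells median and 100% = median of wells with control inhibitor compound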
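Test system: purified T. brucei MetRS enzyme. Also added: ATP, methionine and E. coli bulk tRNA substrates. Compound: 11.9 µM single point. Schedule: 15 min enzyme-compound preincubation, 2 h reaction, 10 min detection, 25 °C. Signal: luciferase luminescence of residual ATP, Kinase-Glo. Evaluation: percent inhibition versus plate control medians. Controls: DMSO wells, low control.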
PG9 bind confirm: PG9 antibody binding, confirmed; TR-FRET PG9 antibody binding, biochemical; inhibition, % at 6.7 µM; shares compounds with PG9 Ab binder; actives 90% (n = 1,500); in the data active means inhibition above about 9%
PGV04 counter: binds control antibody PGV04 in PG9 binder counter-screen; actives 95% (n = 1,500); shares compounds with PG9 Ab binder; TR-FRET PGV04 antibody-gp120 binding, biochemical; inhibition, % at 6.7 µM; in the data active means inhibition above about 9.5%
PG9 bind DR: small molecules binding HIV-1 gp120 antibody PG9. IC50, µM. TR-FRET PG9 antibody-gp120 binding inhibition. shares compounds with PG9 Ab binder. 95 tested, under 10 active; in the data active means IC50 below about 10 µM
PGV04 DR counter: binds control antibody PGV04 in PG9 counter-screen. IC50, µM. TR-FRET binding to control antibody PGV04. shares compounds with PG9 Ab binder. actives 20% (n = 95)
PG126 binding DR: PG126 binding, dose response counter-screen; shares compounds with PG9 Ab binder; TR-FRET binding to antibody PG126, counterscreen; IC50, µM; actives 20% (n = 95); AID 651939
Numbers without * were called inactive; i = inactive; / = not tested or not shown. Unless noted, no stated cut-off is given here; in the data, active means IC50 below about 9 µM; inactive means the rest.

SMILES	PG9 Ab binder	NR1D1 modulator	Rin1 Abl inh	Tb MetRS inh	PG9 bind confirm	PGV04 counter	others
COC(=O)c1ccc(NC(=O)c2ccc(NC(=O)c3ccco3)cc2)cc1	19*	3	-3	0	17*	11*	PG9 bind DR=i;PGV04 DR counter=>67;PG126 binding DR=>67
CNC(=O)c1ccc(NC(=O)C2CCN(c3ncnc4sc(C)c(C)c34)CC2)cc1	18*	-5	0	0	14*	18*
CCOc1cc2[nH]c(=S)n(Cc3ccc(C(=O)NCCCOC)cc3)c(=O)c2cc1OCC	23*	13	0	0	8	13*
CCc1nnc(NC(=O)CSc2nnc(-c3ccccc3OC)n2-c2ccc(C)cc2)s1	-2	2	1	-1	/	/
CC(C)Oc1ccc(C2C(C(=O)c3ccco3)=C(O)C(=O)N2Cc2cccnc2)cc1 (configuration not stated)	9.3*	5	1	-1	15*	19*
COc1ccc(C(=O)CSc2nc(N)nc(SC)c2C#N)cc1	21*	8	-10	0	23*	28*
Cc1ccccc1-c1n[nH]c(=S)o1	35*	/	-46	-1	35*	47*
O=C(COC(=O)c1cc([N+](=O)[O-])ccc1N1CCOCC1)Nc1ncc(Cl)cc1Cl	-1	1	-2	1	/	/
Cc1ccc(CS(=O)Cc2ccc(C(=O)NCc3ccc(OC(C)C)cc3)o2)cc1 (configuration not stated)	3	-1	-1	0	/	/
O=C(CN1C(=O)NC2(CCCC2)C1=O)c1ccc(Cl)s1	-1	-3	-2	0	/	/
COCCN1CCC(CO)C1 (configuration not stated)	10*	-2	3	0	8	11*
CCCOC(=O)c1ccc(NC(=O)CCOc2ccccc2)cc1	-1	-1	1	0	/	/
CCCCS(=O)(=O)N1CCCc2nc(-c3ccc(OC)cc3)ccc21	3	-4	/	/	/	/
CCOc1ccc2cc(C(=O)NCc3ccccc3)c(=N)oc2c1	40*	-9	-1	-1	15*	7	PG9 bind DR=>67;PGV04 DR counter=>67;PG126 binding DR=>67
COc1ccc(-c2noc(CCC(=O)NCC3CCCO3)n2)cc1OC (configuration not stated)	11*	0	6	0	4	7
CCOC(=O)c1c(NC(=O)C2C3C=CC(CC3)C2C(=O)O)sc(C)c1CC (configuration not stated)	8.7*	3	-4	1	18*	23*
COc1ccc2c(c1)CCC1(C)CC(=O)C(Br)=C21 (configuration not stated)	14*	11	-306	0	24*	47*
CCOC(=O)C1CSCCS(=O)(=O)N1Cc1ccccc1F (configuration not stated)	0	-1	/	/	/	/
CC(=O)c1c(OC(=O)c2ccccc2)ccnc1C(F)(F)F	9.2*	-3	1	0	11*	11*
COc1ccc(CCN(Cc2cccs2)S(=O)(=O)c2ccc(F)cc2)cc1OC	/	-2	/	/	/	/
CCOc1cc2[nH]c(=S)n(Cc3ccc(C(=O)NCCCN(CC)CC)cc3)c(=O)c2cc1OCC	-1	3	3	-1	/	/
CCOC(=O)[C@@]12CCCC3=C1N(CCC3)C(=O)[C@H]2CC(=O)N1CCN(C(=O)C2CC2)CC1	/	-1	/	/	/	/
C=CCOc1ccc(C2C(C(=O)c3ccc(C)o3)=C(O)C(=O)N2Cc2cccnc2)cc1 (configuration not stated)	11*	-4	-3	0	27*	31*
Cc1ccc2nc(-c3ccc(NC(=O)CSc4nccc(=O)[nH]4)cc3)sc2c1	12*	10	2	0	11*	36*
CCCSc1ccc2nc(NC(=O)OC)[nH]c2c1	12*	10	3	0	25*	36*
SMILES	PG9 Ab binder	NR1D1 modulator	Rin1 Abl inh	Tb MetRS inh	PG9 bind confirm	PGV04 counter	others
N#Cc1c(-c2ccccc2)c(C#N)c2nc3ccccc3n2c1N	8.8*	1	-3	-1	18*	24*
CC1(C)Cc2c(C#N)c(SCc3ccccc3)nc(N3CCOCC3)c2CO1	0	4	0	-1	/	/
CCOc1ccc(Br)cc1C(=O)Nc1ccc(C(=O)NCC(C)C)cc1	24*	6	-1	-1	24*	31*
CCc1nnc(NC(=O)CSc2nnc(-c3ccccc3O)n2-c2ccc(C)cc2)s1	11*	8	4	0	14*	22*
COC(=O)Cc1c([C@H](C)[C@@H](OC)c2ccccc2Br)nnn1Cc1ccccc1	-1	-8	/	/	/	/
COc1ccc2nc(SCC(=O)NC3CC3)c(C#N)cc2c1	20*	6	-1	0	26*	47*
CCCCC(=O)Nc1nn(CC)c2nc3c(C)cccc3cc12	9.7*	10	2	0	11*	15*
Cc1ccc(-c2c(C#N)c(N)n3c(nc4ccccc43)c2C#N)cc1	0	-1	-3	-1	/	/
COc1ccc(S(=O)(=O)NNC(=O)c2csc(-n3nc(C)cc3C(F)(F)F)n2)cc1OC	10*	-5	1	0	7	11*
Nc1ncnc2c1ncn2C1O[C@H](COP(=O)(O)O)[C@@H](O)[C@H]1O (some centres not stated)	/	4	/	/	/	/
O=C(Oc1cccc2ccccc12)c1ccccc1	-2	2	-1	1	/	/
CN1CC=C(c2ccc(C(F)(F)F)cc2)N(c2ccccc2)C1=O	/	0	/	/	/	/
C=CCn1c(=NC(=O)c2sc3ccccc3c2Cl)sc2cc(S(N)(=O)=O)ccc21	/	/	-2	-1	/	/
Cc1nc2c(sc3nc(N4CCOCC4)c4c(c32)CC(C)(C)OC4)c(-c2ccccc2)c1C(=O)O	16*	5	-3	0	26*	32*
CCn1c(-c2ccsc2)nc2c1c(=O)[nH]c(=O)n2Cc1ccccc1	22*	10	-1	1	39*	54*
O=C(Nc1c(-c2ccc(C(F)(F)F)cc2)nc2ncccn12)c1ccc(F)cc1	/	-5	/	/	/	/
O=C(OC12CCCN(C1)/C(=C/c1cccnc1)C2)c1ccco1 (configuration not stated)	/	4	/	/	/	/
Cc1ccc2c(c1)N(CC(=O)NCCCN1CCOCC1)C(=O)C(C(C)C)O2 (configuration not stated)	-1	-4	3	0	/	/
O=C(COC(=O)C12CC3CC(CC(O)(C3)C1)C2)Nc1cccc(Br)c1	0	2	0	0	/	/
COc1cccc(NC(=O)Cn2c3ccc(OC)cc3c3nc4n(c(=O)c32)CCS4)c1	14*	19	-2	-1	31*	25*	PG9 bind DR=>67;PGV04 DR counter=9*;PG126 binding DR=i
